Experimental data from ChEMBL document CHEMBL1152689, “Synthesis, tautomerism, and antimicrobial, anti-HCV, anti-SSPE, antioxidant, and antitumor activities of arylazobenzosuberones” (Bioorg Med Chem, 2009).
In brackets after ≈: the same amount, converted by molar mass. Activity calls are given as the source filed them. The calls are words filed in the database; no cut-off is given here.

Legend:
Aspergillus fumigatus [1] = assay: Antimicrobial activity against Aspergillus fumigatus at 1.25 ug/mL by agar diffusion method; assay type: functional; settings: read-out: IZ
Aspergillus fumigatus [2] = assay: Antimicrobial activity against Aspergillus fumigatus at 5 ug/mL by agar diffusion method; assay type: functional; settings: read-out: IZ
Staphylococcus aureus [3] = assay: Antimicrobial activity against Staphylococcus aureus at 2.5 ug/mL by agar diffusion method; assay type: functional; settings: read-out: IZ
Pseudomonas aeruginosa [4] = assay: Antimicrobial activity against Pseudomonas aeruginosa at 2.5 ug/mL by agar diffusion method; assay type: functional; settings: read-out: IZ
Penicillium italicum [5] = assay: Antimicrobial activity against Penicillium italicum at 2.5 ug/mL by agar diffusion method; assay type: functional; settings: read-out: IZ
Escherichia coli [6] = assay: Antimicrobial activity against Escherichia coli at 2.5 ug/mL by agar diffusion method; assay type: functional; settings: read-out: IZ
Bacillus subtilis [7] = assay: Antimicrobial activity against Bacillus subtilis at 2.5 ug/mL by agar diffusion method; assay type: functional; settings: read-out: IZ
Staphylococcus aureus [8] = assay: Antimicrobial activity against Staphylococcus aureus at 1.25 ug/mL by agar diffusion method; assay type: functional; settings: read-out: IZ
[9] = tested on: Radical scavenging activity; assay: Antioxidant activity assessed as DPPH free radical scavenging activity by measuring reduction in DPPH absorbance by ELISA relative to untreated control; assay type: functional; parameters: concentration or dose not given beside the values
How it was run: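 Test compounds dissolved in DMSO, ascorbic acid standard in water, both serially diluted. 10 µl sample added to 90 µl of 100 µM DPPH in methanol and kept in the dark at 37 °C for 30 min. Absorbance read at 515 nm. Blank is DMSO plus DPPH. % reduction = (A_B − A_A)/A_B × 100. Run in triplicate.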

Bacillus subtilis [10] = assay: Antimicrobial activity against Bacillus subtilis at 1.25 ug/mL by agar diffusion method; assay type: functional; settings: read-out: IZ
Escherichia coli [11] = assay: Antimicrobial activity against Escherichia coli at 5 ug/mL by agar diffusion method; assay type: functional; settings: read-out: IZ
[12] = tested on: Syncephalastrum racemosum; assay: Antimicrobial activity against Syncephalastrum racemosum at 2.5 ug/mL by agar diffusion method; assay type: functional; settings: read-out: IZ
Hepatitis C virus = assay: Antiviral activity against HCV by cell based replicon assay; assay type: functional, Hepacivirus hominis
How it was run: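 HCV replicon cells plated at 1×10^4 per well. Next day incubated at 37 °C with serially diluted compound in DMEM with 2% FBS and 0.5% DMSO. HCV RNA copy number measured by quantitative RT-PCR on total cellular RNA. Each point is the average of five replicates. Cytotoxicity measured by MTS in parallel.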

Pseudomonas aeruginosa [13] = assay: Antimicrobial activity against Pseudomonas aeruginosa at 1.25 ug/mL by agar diffusion method; assay type: functional; settings: read-out: IZ
Pseudomonas aeruginosa [14] = assay: Antimicrobial activity against Pseudomonas aeruginosa at 5 ug/mL by agar diffusion method; assay type: functional; settings: read-out: IZ
MC-38 = assay: Antitumor activity against mouse Colon 38 cells implanted in iv dosed C57BL/6 mouse administered as single dose; assay type: functional, organism-based
How it was run: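 Female C57BL/6 mice, 6 weeks old, given about 30 mg Colon 38 tumor tissue s.c. in the flank. Randomized into groups of n = 5 when tumors reached about 300 mm3 (day 1). Compound in 5% glucose given as a single iv tail-vein dose on day 1; controls received 5% glucose. Tumor volume = (length × width²)/2 and body weight tracked.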

[15] = Antioxidant activity assessed as inhibition of peroxynitrite-mediated 3-nitrotyrosine formation by HPLC; assay type: functional
How it was run: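 Tyrosine and peroxynitrite, each 100 µM, reacted with compound at 0–300 µM in 100 mM phosphate buffer pH 7.4 at 37 °C for 15 min. Peroxynitrite made from acidified H2O2 plus KNO2, quenched with NaOH, and kept on ice no longer than 30 min before use.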

[16] = biological target: T1, DNA topoisomerase 1 (Homo sapiens) (UniProt P11387); assay: Inhibition of topoisomerase 1 relative to etoposide
T1 sequence (whole entry): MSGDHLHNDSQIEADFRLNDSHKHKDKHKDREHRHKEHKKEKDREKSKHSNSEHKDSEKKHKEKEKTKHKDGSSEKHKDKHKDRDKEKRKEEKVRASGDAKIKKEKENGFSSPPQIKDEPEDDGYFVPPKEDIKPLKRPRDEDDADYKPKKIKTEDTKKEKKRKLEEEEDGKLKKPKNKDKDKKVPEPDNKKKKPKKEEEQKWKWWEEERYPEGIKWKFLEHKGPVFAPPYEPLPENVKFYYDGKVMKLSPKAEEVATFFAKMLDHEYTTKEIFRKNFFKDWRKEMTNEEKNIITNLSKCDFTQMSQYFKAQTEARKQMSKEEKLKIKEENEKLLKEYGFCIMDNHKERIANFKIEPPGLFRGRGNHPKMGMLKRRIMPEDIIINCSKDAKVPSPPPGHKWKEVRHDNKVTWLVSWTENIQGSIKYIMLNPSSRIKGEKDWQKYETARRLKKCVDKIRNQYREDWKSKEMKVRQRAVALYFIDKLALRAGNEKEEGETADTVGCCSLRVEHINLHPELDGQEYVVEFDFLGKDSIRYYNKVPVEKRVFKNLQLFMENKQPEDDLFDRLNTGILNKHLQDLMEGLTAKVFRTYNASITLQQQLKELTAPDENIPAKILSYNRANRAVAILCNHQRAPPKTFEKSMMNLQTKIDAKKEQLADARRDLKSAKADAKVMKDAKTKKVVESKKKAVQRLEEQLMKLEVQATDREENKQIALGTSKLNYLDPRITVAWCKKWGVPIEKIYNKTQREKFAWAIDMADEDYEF

Staphylococcus aureus [17] = assay: Antimicrobial activity against Staphylococcus aureus at 5 ug/mL by agar diffusion method; assay type: functional; settings: read-out: IZ
Bacillus subtilis [18] = assay: Antimicrobial activity against Bacillus subtilis at 5 ug/mL by agar diffusion method; assay type: functional; settings: read-out: IZ
Penicillium italicum [19] = assay: Antimicrobial activity against Penicillium italicum at 5 ug/mL by agar diffusion method; assay type: functional; settings: read-out: IZ
Measles morbillivirus = assay: Antiviral activity against Measles virus infected in intracranially dosed hamster assessed as inhibition of subacute sclerosing panencephalitis; assay type: functional
How it was run: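 Hamsters under ether anesthesia injected intracranially, into the subarachnoid space at 2 mm depth, at 5, 10 and 20 mg/kg/day for 10 days. Four animals per group sacrificed on days 1–20. Brains homogenized in PBS and centrifuged, supernatant deproteinized with ethanol, then MIC in brain tissue determined by HPLC and bioassay.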

Candida albicans [20] = assay: Antimicrobial activity against Candida albicans at 5 ug/mL by agar diffusion method; assay type: functional; settings: read-out: IZ
[21] = biological target: DNA topoisomerase 2-alpha (Mus musculus) (UniProt Q01320); assay: Inhibition of topoisomerase 2 from mouse P388 cells assessed as relaxation of pBR322 DNA by agarose gel electrophoresis relative to etoposide; assay type: cell-based
How it was run: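 Topoisomerase II purified from P388 cells. One unit relaxes 0.125 µg supercoiled pBR322 DNA, incubated with or without inhibitor at 30 °C for 1 h in 50 mM Tris-HCl pH 8.0, 100 mM KCl, 10 mM MgCl2, 0.5 mM DTT, 1 mM ATP and 30 µg/ml BSA. Products run on 0.7% agarose in TBE, stained with ethidium bromide and imaged under UV.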

Escherichia coli [22] = assay: Antimicrobial activity against Escherichia coli at 1.25 ug/mL by agar diffusion method; assay type: functional; settings: read-out: IZ
[23] = tested on: Syncephalastrum racemosum; assay: Antimicrobial activity against Syncephalastrum racemosum at 1.25 ug/mL by agar diffusion method; assay type: functional; settings: read-out: IZ
Aspergillus fumigatus [24] = assay: Antimicrobial activity against Aspergillus fumigatus at 2.5 ug/mL by agar diffusion method; assay type: functional; settings: read-out: IZ
Candida albicans [25] = assay: Antimicrobial activity against Candida albicans at 2.5 ug/mL by agar diffusion method; assay type: functional; settings: read-out: IZ
[26] = tested on: Syncephalastrum racemosum; assay: Antimicrobial activity against Syncephalastrum racemosum at 5 ug/mL by agar diffusion method; assay type: functional; settings: read-out: IZ
Penicillium italicum [27] = assay: Antimicrobial activity against Penicillium italicum at 1.25 ug/mL by agar diffusion method; assay type: functional; settings: read-out: IZ
Candida albicans [28] = assay: Antimicrobial activity against Candida albicans at 1.25 ug/mL by agar diffusion method; assay type: functional; settings: read-out: IZ

Sequence of DNA topoisomerase 2-alpha (Mus musculus) (Q01320 whole entry): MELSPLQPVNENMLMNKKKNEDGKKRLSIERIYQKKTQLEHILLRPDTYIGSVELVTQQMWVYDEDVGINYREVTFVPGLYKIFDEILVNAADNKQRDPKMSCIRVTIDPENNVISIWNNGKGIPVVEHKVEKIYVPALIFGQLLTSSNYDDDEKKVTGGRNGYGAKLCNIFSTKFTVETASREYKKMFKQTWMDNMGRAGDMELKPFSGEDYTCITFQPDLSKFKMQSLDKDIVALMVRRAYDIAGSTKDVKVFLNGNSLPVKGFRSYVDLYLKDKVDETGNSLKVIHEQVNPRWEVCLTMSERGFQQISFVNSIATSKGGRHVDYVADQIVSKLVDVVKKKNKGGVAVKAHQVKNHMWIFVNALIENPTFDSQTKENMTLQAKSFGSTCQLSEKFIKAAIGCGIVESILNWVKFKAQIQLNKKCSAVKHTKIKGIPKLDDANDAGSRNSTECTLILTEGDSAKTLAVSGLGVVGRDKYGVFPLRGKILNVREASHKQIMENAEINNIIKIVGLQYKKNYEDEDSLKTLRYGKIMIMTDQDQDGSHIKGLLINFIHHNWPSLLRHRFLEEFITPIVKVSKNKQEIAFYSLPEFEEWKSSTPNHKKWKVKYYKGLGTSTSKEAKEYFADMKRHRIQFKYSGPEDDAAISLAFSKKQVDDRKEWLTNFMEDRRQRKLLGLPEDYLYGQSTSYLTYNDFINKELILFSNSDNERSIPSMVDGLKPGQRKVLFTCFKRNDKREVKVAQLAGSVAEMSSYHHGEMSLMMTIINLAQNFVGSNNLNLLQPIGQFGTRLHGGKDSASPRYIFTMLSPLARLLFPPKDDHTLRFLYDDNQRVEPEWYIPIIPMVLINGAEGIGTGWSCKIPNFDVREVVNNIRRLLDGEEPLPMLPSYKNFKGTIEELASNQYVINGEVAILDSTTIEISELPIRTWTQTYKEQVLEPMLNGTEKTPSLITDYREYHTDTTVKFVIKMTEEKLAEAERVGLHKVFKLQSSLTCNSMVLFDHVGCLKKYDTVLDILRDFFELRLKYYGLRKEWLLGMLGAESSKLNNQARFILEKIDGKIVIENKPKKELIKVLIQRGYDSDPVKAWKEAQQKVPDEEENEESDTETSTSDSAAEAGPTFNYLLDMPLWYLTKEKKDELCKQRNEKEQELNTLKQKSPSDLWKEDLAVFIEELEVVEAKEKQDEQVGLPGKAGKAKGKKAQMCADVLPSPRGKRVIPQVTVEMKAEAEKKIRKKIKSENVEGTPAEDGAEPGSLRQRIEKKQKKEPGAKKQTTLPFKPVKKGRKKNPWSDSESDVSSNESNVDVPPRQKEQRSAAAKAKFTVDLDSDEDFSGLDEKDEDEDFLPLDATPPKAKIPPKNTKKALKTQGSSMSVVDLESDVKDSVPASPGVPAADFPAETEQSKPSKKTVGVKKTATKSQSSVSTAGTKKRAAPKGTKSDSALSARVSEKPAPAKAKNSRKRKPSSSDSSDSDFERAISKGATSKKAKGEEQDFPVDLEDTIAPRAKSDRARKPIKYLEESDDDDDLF

SMILES: O=C1/C(=N/Nc2cccc([N+](=O)[O-])c2)CCCc2ccccc21
- zone of inhibition at 1.25 µg/mL (Aspergillus fumigatus [1]): 8 mm
- zone of inhibition at 5 µg/mL (Aspergillus fumigatus [2]): 20 mm
- zone of inhibition at 2.5 µg/mL (Staphylococcus aureus [3]): 6 mm
- zone of inhibition at 2.5 µg/mL (Pseudomonas aeruginosa [4]): 0 mm
- zone of inhibition at 2.5 µg/mL (Penicillium italicum [5]): 0 mm
- zone of inhibition at 2.5 µg/mL (Escherichia coli [6]): 5 mm
- zone of inhibition at 2.5 µg/mL (Bacillus subtilis [7]): 13 mm
- zone of inhibition at 1.25 µg/mL (Staphylococcus aureus [8]): 0 mm
- Activity [9]: 81.1%
- zone of inhibition at 1.25 µg/mL (Bacillus subtilis [10]): 8 mm
- zone of inhibition at 5 µg/mL (Escherichia coli [11]): 12 mm
- zone of inhibition at 2.5 µg/mL [12]: 12 mm
- MIC (Hepatitis C virus): 1.04 µg/mL (≈ 3.37 µM)
- zone of inhibition at 1.25 µg/mL (Pseudomonas aeruginosa [13]): 0 mm
- zone of inhibition at 5 µg/mL (Pseudomonas aeruginosa [14]): 0 mm
- Activity (MC-38): Active
- IC50 [15]: 56 µM
- Ratio [16]: 4.5
- zone of inhibition at 5 µg/mL (Staphylococcus aureus [17]): 10 mm
- zone of inhibition at 5 µg/mL (Bacillus subtilis [18]): 19 mm
- zone of inhibition at 5 µg/mL (Penicillium italicum [19]): 0 mm
- MIC (Measles morbillivirus): 6.11 µg/mL (≈ 19.8 µM)
- zone of inhibition at 5 µg/mL (Candida albicans [20]): 15 mm
- Ratio [21]: 4.53
- zone of inhibition at 1.25 µg/mL (Escherichia coli [22]): 0 mm
- zone of inhibition at 1.25 µg/mL [23]: 9 mm
- zone of inhibition at 2.5 µg/mL (Aspergillus fumigatus [24]): 11 mm
- zone of inhibition at 2.5 µg/mL (Candida albicans [25]): 8 mm
- zone of inhibition at 5 µg/mL [26]: 19 mm
- zone of inhibition at 1.25 µg/mL (Penicillium italicum [27]): 0 mm
- zone of inhibition at 1.25 µg/mL (Candida albicans [28]): 5 mm
